Assay [1] addresses T1, 5-hydroxytryptamine receptor 1A (Rattus norvegicus, UniProt P19327).
T1 sequence (P19327 whole entry): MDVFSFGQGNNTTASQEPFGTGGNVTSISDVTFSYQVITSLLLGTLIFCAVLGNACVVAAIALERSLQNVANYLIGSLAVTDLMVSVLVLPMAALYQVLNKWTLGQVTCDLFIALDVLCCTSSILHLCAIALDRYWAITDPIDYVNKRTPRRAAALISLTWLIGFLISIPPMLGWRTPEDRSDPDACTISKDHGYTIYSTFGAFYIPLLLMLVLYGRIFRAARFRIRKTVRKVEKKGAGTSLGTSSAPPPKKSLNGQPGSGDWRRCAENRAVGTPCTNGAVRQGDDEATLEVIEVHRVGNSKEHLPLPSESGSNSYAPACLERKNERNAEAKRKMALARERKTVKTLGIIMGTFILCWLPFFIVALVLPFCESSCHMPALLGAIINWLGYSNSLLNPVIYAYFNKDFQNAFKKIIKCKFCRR
In words: Binding affinity of 5-hydroxytryptamine 1A receptor using [3H]-8-OH-DPAT as radioligand. The method in brief: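 Membranes from cortex and hippocampus of male Sprague-Dawley rats, pooled from at least six rats, preincubated with 10 µM pargyline. Assay used 2 nM [3H]-8-OH-DPAT, test compound at 1-300 nM and 5 mg/mL tissue in 50 mM Tris-HCl with 4.0 mM CaCl2 and 5.7 mM ascorbate, pH 7.5. Incubated 10 min at 37 °C, filtered on GF/B, scintillation counted.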

The test system of assay [2] is Rattus norvegicus. Briefly: Induction of clear-cut 5-HT motor syndrome in normal rats at the dose of 32 umol/kg. It counts as functional.
Assay [3] is filed under the species Rattus norvegicus. Briefly: 5-HT (serotonin) turnover in rat hippocampus (0.05). It counts as functional. A digest of the protocol:
(§1)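 Rats given compound sc in 0.9% NaCl (screening dose typically 32 µmol/kg); decapitated about 30 min after dosing. Hippocampus and corpus striatum dissected and frozen. Perchloric acid homogenates analysed by HPLC with electrochemical detection. Turnover taken as 5-HIAA/5-HT or DOPAC/DA, expressed as percent of saline control. Means ± SEM; n = 5-7 controls, 4-6 treated. ANOVA with Tukey test.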

The species entered for assay [4] is Rattus norvegicus. In words: Dopamine (DA) turnover in rat corpus striatum (p<0.01). It counts as functional. A digest of the protocol:
as §1

Assay [5] has as its system Rattus norvegicus. Briefly: Change in body temperature of rats upon administration after 30 minutes (p<0.01). It counts as functional. A digest of the protocol: (§2)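 Colonic temperature taken with an electrical thermometer probe 3.5 cm deep, before and 30 min after sc injection in saline. Change reported in °C as mean ± SEM; animal numbers as in the cage-leaving test. ANOVA with Tukey test.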

Assay [6] has as its target T2, 5-hydroxytryptamine receptor 1A (Rattus norvegicus) (UniProt P19327).
T2 sequence (whole entry): T1 sequence (P19327 whole entry)
In words: Number of rats displaying the 5-HT syndrome or leaving the cage out of the number of rats tested. It counts as functional.

Assay [7] deals with T2, 5-hydroxytryptamine receptor 1A (Rattus norvegicus). Briefly: Induction of clear-cut 5-HT motor syndrome in reserpine (5 mg/kg, sc) pretreated rats at the dose of 32 micro mol/kg. It counts as functional, organism-based.
Assay [8] addresses T3, Dopamine receptor (Rattus norvegicus) (UniProt P25115+P19020+P30729+P18901+P61169). In words: Effect of accumulation of DOPA in rat striatum at the dose of 32 umol/kg. It counts as functional, tissue-based. A digest of the protocol:
(§3)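 Test compound given sc in 0.9% NaCl. NSD 1015 (287 µmol/kg sc) given 30 min later to inhibit aromatic L-amino acid decarboxylase; rats decapitated after a further 30 min. Hippocampus and striatum stored at -40 °C for up to 1 week. Perchloric acid homogenates with α-methyl-5-hydroxytryptophan internal standard; 5-HTP and DOPA measured by HPLC-EC. Percent of control, means ± SEM; ANOVA with Tukey test.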

Assay [9] deals with T2, 5-hydroxytryptamine receptor 1A (Rattus norvegicus). In words: Effect of 5-HT accumulation in rat hippocampus at the dose of 32 umol/kg (p<0.01). It counts as functional, tissue-based. The method in brief: as §3
Assay [10] shares this target. Briefly: Induction of clear-cut 5-HT motor syndrome in normal rats at the dose of 32 micro mol/kg. It counts as functional.
The target is the same in assay [11]. In words: 5-HT (serotonin) turnover in rat hippocampus (p<0.01). It counts as functional, tissue-based. The method in brief:
(§4)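 Rats dosed sc (screening dose typically 32 µmol/kg, in 0.9% NaCl, 2 mL/kg); decapitated 5-10 min after the 30-min rating, […]. Hippocampus dissected and frozen. 5-HIAA/5-HT ratio measured by HPLC with electrochemical detection (+0.85 V) after perchloric acid homogenisation. Reported as percent of saline control, mean ± SEM, n = 4-6 per group; ANOVA with Tukey test.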

The target of assay [12] is T3, Dopamine receptor (Rattus norvegicus). Briefly: Dopamine (DA) turnover in rat corpus striatum. It counts as functional, tissue-based. A digest of the protocol:
as §1

The test system of assay [13] is Rattus norvegicus. Briefly: Effect of DOPA accumulation in rat striatum at the dose of 32 umol/kg (p<0.1). It counts as functional. The method in brief:
as §3

Assay [14] deals with Rattus norvegicus. In words: Effect of accumulation of DOPA in rat striatum at the dose of 0.32 umol/kg. It counts as functional. The method in brief: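 Compound given sc in saline, then NSD 1015 (287 µmol/kg sc) to block aromatic L-amino acid decarboxylase 30 min later. Rats decapitated after another 30 min. Striatum stored at -40 °C for up to 1 week. DOPA quantified by HPLC-EC with α-methyl-5-hydroxytryptophan as internal standard. Reported as percent of control, mean ± SEM (n = 5-6 treated, 15 control); ANOVA with Tukey test.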

Assay [15] concerns Rattus norvegicus. Briefly: Effect of accumulation of DOPA in rat striatum at the dose of 1.0 umol/kg. It counts as functional. The method in brief: as §3
In assay [16] the test system is Rattus norvegicus. Briefly: Effect of 5-HT accumulation in rat hippocampus at the dose of 0.32 umol/kg (p<0.01). It counts as functional. The method in brief: as §3
Assay [17] deals with Rattus norvegicus. Briefly: Effect of 5-HT accumulation in rat hippocampus at the dose of 1.0 umol/kg (p<0.01). It counts as functional. A digest of the protocol:
as §3

For assay [18], the system named is Rattus norvegicus. Briefly: Effect of DOPA accumulation in rat striatum at the dose of 0.32 umol/kg (p<0.01). It counts as functional. A digest of the protocol:
as §3

Assay [19] relates to Rattus norvegicus. Briefly: Effect of DOPA accumulation in rat striatum at the dose of 1.0 umol/kg (p<0.01). It counts as functional. The method in brief:
as §3

The subject of assay [20] is Rattus norvegicus. Briefly: Induction of clear-cut 5-HT motor syndrome in reserpine (5 mg/kg, sc) pretreated rats at the dose of 1.0 micro mol/kg. It counts as functional.
Assay [21] has as its system Rattus norvegicus. In words: Induction of clear-cut 5-HT motor syndrome in normal rats at the dose of 1.0 micro mol/kg.
The species named for assay [22] is Rattus norvegicus. Briefly: Ability to inhibit cage leaving response. It counts as functional. A digest of the protocol: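 Normal rats given compound sc in saline, housed two per cage. Cage grid covers removed 12 min after injection; rats leaving the cage during the following 12 min were counted and reported as number leaving out of number tested.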
Assay [23] concerns Rattus norvegicus. Briefly: Ability to produce 5-HT motor syndrome in normal rats at the dose of 3.2 micro mol/kg. It counts as functional.
The target of assay [24] is T2, 5-hydroxytryptamine receptor 1A (Rattus norvegicus). In words: 5-HT (serotonin) turnover in rat hippocampus (p<0.05). It counts as functional, tissue-based. The method in brief: as §4
The species entered for assay [25] is Rattus norvegicus. In words: 5-HT (serotonin) turnover in rat hippocampus (p<.005). It counts as functional. The method in brief: as §1
In assay [26] the test system is Rattus norvegicus. Briefly: Effect of 5-HT accumulation in rat hippocampus at the dose of 32 umol/kg. It counts as functional. The method in brief:
as §3

The test system of assay [27] is Rattus norvegicus. Briefly: Induction of clear-cut 5-HT motor syndrome in normal rats at the dose of 32 uM/Kg. It counts as functional.
For assay [28], the target named is T2, 5-hydroxytryptamine receptor 1A (Rattus norvegicus). In words: Antagonistic effect on 5-HT syndrome or behavior of rat induced by (R)-1 at the dose of 32 and 1.0 umol/kg of compound (R)-1. It counts as functional. The method in brief: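 Compound (32 µmol/kg sc) or saline injected 10 min before (R)-8-OH-DPAT (1.0 µmol/kg sc). Flat body posture, forepaw treading and hindlimb abduction scored during 30 min of observation. Results as number of rats showing the behaviour out of number tested; Fisher's exact probability test.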

Assay [29] has the same target. In words: 5-HT (serotonin) turnover in rat hippocampus. It counts as functional, tissue-based. The method in brief: as §1
In assay [30] the test system is Rattus norvegicus. Briefly: Antagonistic effect on body temperature of rat induced by (R)-1 at the dose of 32 and 1.0 umol/kg of compound (R)-1. It counts as functional. A digest of the protocol: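 Compound (32 µmol/kg sc) or saline injected 10 min before (R)-8-OH-DPAT (1.0 µmol/kg sc). Colonic temperature taken before injection and 30 min later; result is the change from the preinjection value. One-way ANOVA with Tukey HSD test.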

Assay [31] deals with Rattus norvegicus. Briefly: Change in body temperature of rats upon administration after 30 minutes. It counts as functional. A digest of the protocol: as §2

Structures are written as SMILES. Several values for one entry are separate records, joined by “and”; a condition that tells them apart may be missing. Equal entries are not always repeated.

The Ki is a dissociation constant, usually derived from enzyme kinetics or from competition with a known ligand. Read a high Ki as a looser hold on the target. `CCCN(CCC)C1CCc2ccccc2C1` (racemic) yielded a Ki in assay [1] of 0.037 µM. Also, the Behavioral effect (in the assay with Rattus norvegicus [2]; in assay [7]) was 4 in each case. Further, the Turnover in the assay filed under Rattus norvegicus [3] came to 60; in the assay listed under Rattus norvegicus [4], 46. This compound also returned a Temperature in the assay on Rattus norvegicus [5] of -2. For the same compound, in assay [6], the No. of rats was 4.
Regarding `C#Cc1cccc2c1C[C@H](N(CCC)CCC)CC2`, the affinity in assay [1] corresponds to a Ki of 0.022 µM. The Accumulation in assay [8] amounted to 59; in assay [9], 43; in the assay on Rattus norvegicus [13], 50. In addition, the Behavioral effect in assay [10] and in assay [7] was 4 in each case. Moreover, the results for the Turnover in assay [11] and in assay [12] were 73 and 78, respectively. The compound also registered a Temperature with Rattus norvegicus [5] of -1.6. In addition, the No. of rats in assay [6] is 0.
In the case of `CCCN(CCC)[C@@H]1CCc2cccc(O)c2C1`, the Accumulation in the assay on Rattus norvegicus [14] stood at 106; with Rattus norvegicus [15], 98; with Rattus norvegicus [16], 44; in the assay on Rattus norvegicus [17], 45; in the assay with Rattus norvegicus [18] it was 106; in the assay with Rattus norvegicus [19], 98. The Behavioral effect with Rattus norvegicus [20] worked out at 15; in the assay on Rattus norvegicus [21], 42. Moreover, the values for the Turnover in assay [11] and in assay [12] were 66 and 96, respectively. For the same compound, in the assay with Rattus norvegicus [5], the Temperature is given as -2.6. For the same compound, the No. of rats in assay [6] was determined as 42.
As for `CCCN(CCC)[C@@H]1CCc2cccc(CO)c2C1`, the Ki in assay [1] came out at 0.023 µM. In addition, the Accumulation stood at 125 in assay [8] and 47 in assay [9]. In the assay filed under Rattus norvegicus [22], this compound had a Cage leaving of 4. The Behavioral effect in assay [10] and in assay [7] was 4 each time. This compound yielded an Effect in the assay with Rattus norvegicus [23] of 4. Further, the Turnover in assay [24] is 74 and 85; in assay [12], 93 and 88. In assay [6], this compound showed a No. of rats of 0.
Regarding `CCCN(CCC)[C@@H]1CCc2cccc(C)c2C1`, the Accumulation was determined as 86 in [8] and 54 in assay [9]. Besides, the figures for the Behavioral effect in assay [10] and in assay [7] were 4 and 0, respectively. Also, the Turnover in the assay listed under Rattus norvegicus [25] is 69; in assay [12], 88. In the assay with Rattus norvegicus [5], this compound gave a Temperature of -2.1. In assay [6], the No. of rats came out at 0.
As to `CCCN(CCC)[C@H]1CCc2cccc(C(=O)c3ccccc3)c2C1`, the affinity in assay [1] corresponds to a Ki of 0.016 µM. Besides, the Accumulation is 83 in assay [8] and 95 in the assay with Rattus norvegicus [26]. In addition, the Behavioral effect in the assay with Rattus norvegicus [27] is listed as 0. In addition, the Effect in [28] is 4. Moreover, the Turnover is 112 in assay [29] and 88 in assay [12]. Besides, the Temperature in the assay on Rattus norvegicus [30] is on record as -3.03; in the assay on Rattus norvegicus [31], 0.13. In addition, the No. of rats in assay [6] was 2.
